High-throughput results (PubChem)
rCAG RNA binder – molecules binding r(CAG) RNA repeats; inhibition, % at 3 µM; r(CAG) RNA repeat, TO-PRO-1 dye displacement fluorescence; 370,000 compounds, 1.3% hits;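 active means inhibition above the plate cutoff, the mean of all test compounds on that plate plus 3 SD, cut at about 35% in these data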;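 further: 0% = DMSO alone and 100% = 100 µM mitoxantrone as full dye displacement; higher means more dye released from RNA so lower well fluorescence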
SIAE primary – human SIAE inhibition, primary screen; 370,000 compounds, 0.69% hits; SIAE FP-Rh probe binding, fluorescence polarization; inhibition, % at 9.66 µM; Q9HAT2;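 active means inhibition above a cutoff: mean of compounds within the control limits plus 3 SD of those, cut at about 17% in these data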;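 further: 0% = plate median of compound wells and 100% = probe without SIAE protein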
PRMT1 inh – blocks human protein arginine methyltransferase 1. recombinant PRMT1, activity-based probe fluorescence polarization. 370,000 compounds, 1.3% hits. Q99873. inhibition, % at 2.79 µM;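 active means inhibition above about 21% made by adding two undisclosed values, limit read from the data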
HTRA1 inhibitor – blocks human HTRA1 serine peptidase; Q92743; recombinant HTRA1, FP-rhodamine activity-based probe, fluorescence polarization; inhibition, % at 5.96 µM; 340,000 compounds, 0.5% hits; AID 504803; in the data active means inhibition above about 36%;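 further: 0% = enzyme with DMSO and 100% = wells lacking enzyme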
Target sequence (Q92743 whole entry, looked up): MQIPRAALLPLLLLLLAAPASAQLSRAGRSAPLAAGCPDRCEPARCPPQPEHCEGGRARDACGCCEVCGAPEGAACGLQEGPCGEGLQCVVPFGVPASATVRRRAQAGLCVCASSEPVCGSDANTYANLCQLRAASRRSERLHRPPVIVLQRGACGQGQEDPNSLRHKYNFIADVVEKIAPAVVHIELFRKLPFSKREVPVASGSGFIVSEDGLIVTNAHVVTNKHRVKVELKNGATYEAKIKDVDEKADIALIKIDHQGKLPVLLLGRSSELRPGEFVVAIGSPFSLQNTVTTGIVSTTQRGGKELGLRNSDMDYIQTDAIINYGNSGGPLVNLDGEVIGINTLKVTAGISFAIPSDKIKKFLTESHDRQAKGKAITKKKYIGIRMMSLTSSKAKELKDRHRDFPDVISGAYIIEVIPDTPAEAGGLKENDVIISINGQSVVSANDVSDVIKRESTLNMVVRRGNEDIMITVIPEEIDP
ABHD4 inh – ABHD4 (mouse) inhibition, primary FP screen; purified mABHD4, FP-Rh probe fluorescence polarization; inhibition, % at 8.92 µM; 370,000 compounds, 0.54% hits;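 active means inhibition exceeding the mean over every tested compound plus 3 SD, cut at about 30% in these data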;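 further: 0% = plate median of compound wells and 100% = S159A mutant with DMSO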
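Test system: mABHD4 protein | Buffer or medium: HEPES pH 7.0 buffer, 150 mM NaCl, 0.01% Pluronic F-127 | Probe or stimulus: FP-Rh fluorescent activity-based probe, added after compound pre-incubation | Timing: Pre-incubation 45 min, probe exposure 60 min, at 25 °C | Technique: Fluorescence polarization, excitation 525 nm, emission 598 nm, BODIPY TMR filters | Repeats: Single well per compound (singlicate)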
HTRA1 inh conf – confirmation of human HTRA1 inhibitors. 1,600 compounds, 66% hits. inhibition, % at 5.96 µM. shares compounds with HTRA1 inhibitor. recombinant HTRA1, FP-rhodamine activity-based probe, fluorescence polarization. AID 540248;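 active means mean inhibition over three repeats above a set limit taken from the earlier primary screen, cut at about 37% in these data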;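 further: 0% = HTRA1 with DMSO and 100% = wells lacking HTRA1; inhibitors block probe binding so polarization drops and inhibition rises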
The depositor's hits bear a star; / = no result given. Rows were chosen to be rich in hits. Some 3.3% of all compounds tested hit in one or more screens of this group.

SMILES | rCAG RNA binder | SIAE primary | PRMT1 inh | HTRA1 inhibitor | ABHD4 inh | HTRA1 inh conf
O=C1C(=O)N(CCN2CCOCC2)C(c2ccc([N+](=O)[O-])cc2)/C1=C(/O)c1ccc2c(c1)OCO2 (stereo unspecified) | 5.2 | 2.6 | 22.6* | -0.3 | 15.7 | /
CCC(=C(c1ccc(OC)cc1)c1ccc(OC)cc1)c1cn(CC(O)CN2CCN(C)CC2)c2ccccc12 (stereo unspecified) | 0.1 | 12.7 | 7.0 | 37.3* | 25.0 | 39.0*
O=C(O)c1ccc(CSc2nc(-c3ccc(Cl)cc3)cc(C(F)(F)F)n2)cc1 | 1.6 | -15.9 | -3.3 | -11.6 | 0.8 | /
Cc1ccc(NC(=O)c2sc3nc4c(c(-c5ccco5)c3c2N)CCC4)cc1 | 23.6 | 5.4 | 5.5 | -7.1 | 15.1 | /
O=C(Nc1ccccc1N1CCOCC1)c1cccc(S(=O)(=O)Nc2ccccc2F)c1 | 36.6* | 0.7 | -4.1 | 5.3 | -0.5 | /
Cc1ccc(Cn2cc(CN3[C@@H](CC(C)C)COc4cc(Br)ccc4S3(=O)=O)nn2)cc1 | 5.4 | -4.9 | -0.8 | / | -0.3 | /
CCCCC(=O)NC(c1cccs1)c1cc(Cl)c2cccnc2c1O (stereo unspecified) | 3.7 | 13.8 | -1.2 | 54.8* | 8.6 | 54.9*
O=C(Oc1c(CN2CCOCC2)cc(Cl)c2cccnc12)c1ccccc1 | -2.2 | 3.2 | -1.2 | 36.7* | 7.3 | 7.1
CCc1nnc(NS(=O)(=O)c2ccc(NC(=O)/C=C/c3ccc(OC)cc3OC)cc2)s1 | 82.3* | -69.0 | 0.1 | -78.9 | -105.1 | /
Cc1ccc(S(=O)(=O)Nc2ccc(O)c3cccnc23)cc1 | 12.4 | -6.7 | 21.5* | 5.5 | 19.2 | /
CCn1c(CSc2nc3ccccc3s2)nnc1SCC(=O)c1ccc(Cl)cc1 | 4.0 | -1.2 | 1.4 | -9.7 | -1.2 | /
COc1cccc2c1C(=N)c1c(O)c3c(c(O)c1C2=O)CC(O)(C(C)=O)CC3OC1CC(N)C(O)C(C)O1 (stereo unspecified) | / | / | / | 41.2* | / | 42.6*
CCOc1cc(CNc2ccc(N3CCCCC3)cc2)cc(Br)c1OCC(=O)NC(C)(C)C | 1.7 | 16.8 | 8.4 | 45.2* | 28.3 | 3.0
C=CCn1c(SCC(=O)c2ccc(O)c(O)c2)nnc1-c1cccc(Cl)c1 | 21.0 | 3.2 | 8.2 | 55.7* | 23.5 | 73.2*
CCOC(=O)N[C@H](C(=O)N1CCC[C@H]1C(=O)NCc1ccccc1)C(C)C | 2.0 | 0.7 | -5.5 | / | 1.4 | /
Cc1ccc(NS(=O)(=O)c2ccc(N/N=C/c3ccncc3)c([N+](=O)[O-])c2)c(C)c1 | 0.4 | -5.3 | 0.1 | 0.6 | -2.0 | /
CCn1c(SCC(=O)c2ccc(O)c(O)c2)nnc1-c1ccccc1OC | 11.3 | 5.0 | 6.7 | 37.7* | 24.9 | 44.0*
O=C(CCc1c[nH]c2ccccc12)Nc1ccc(Nc2cccnc2)c(Br)c1 | 8.9 | 16.7 | 4.1 | / | 14.1 | /
CS(=O)(=O)c1nc(S(=O)(=O)c2ccc(Cl)cc2)c(N2CCCCCC2)s1 | -2.8 | 0.3 | 5.2 | 3.8 | 3.8 | /
COc1cccc(S(=O)(=O)N(C)C[C@@H]2Oc3ncc(Br)cc3C(=O)N([C@H](C)CO)C[C@@H]2C)c1 | 1.5 | 0.2 | 1.1 | / | 5.0 | /
Cc1ccc(-n2nc3cc(C)c(N)cc3n2)cc1 | 13.9 | 10.8 | 3.1 | -16.6 | 11.4 | /
CCOc1ccc(OCC)c(NC(=O)C2C3C=CC(O3)C2C(=O)O)c1 (stereo unspecified) | 3.4 | 7.8 | 2.1 | 7.3 | 8.0 | /
COc1ccc(CNC(=O)COC(=O)c2c(NC(C)=O)sc(C)c2C)cc1OC | 2.0 | 10.0 | 3.1 | -2.1 | 6.1 | /
OC(c1ccccc1)(c1ccccc1)C1CCN(CCCNc2ccc(C(F)(F)F)cc2)CC1 | -1.2 | -0.7 | -7.3 | / | 20.7 | /
CCn1c(CSc2nnc3ccccn23)nc2cc(C(=O)O)ccc21 | -6.6 | 53.7* | 3.2 | 36.6* | 40.0* | 79.2*
SMILES | rCAG RNA binder | SIAE primary | PRMT1 inh | HTRA1 inhibitor | ABHD4 inh | HTRA1 inh conf
Cc1cc(SCC(=O)c2ccccc2)nc(=O)[nH]1 | 9.5 | -3.0 | 24.7* | 1.8 | -9.7 | /
COc1ccc(C[N+]2=C(N)N[C@@]3(C=C(C)Cn4c(=O)n(-c5ccccc5)c(=O)n43)C2)c(OC)c1 | 10.1 | 11.2 | -3.3 | / | 7.3 | /
O=C1CSC(=S)N1N=Cc1c[nH]c2ccc(Br)cc12 | 15.7 | -14.4 | 3.0 | 55.6* | 25.4 | 59.9*
CCOc1ccc2c(c1)-c1c(ssc1=S)C(C)(C)N2 | / | / | / | 46.5* | / | 61.0*
CC[n+]1ccc(C)c2cc(SC(F)(F)F)ccc21 | / | / | / | 36.4* | / | 24.0
S=c1[nH]nc(Nc2cccc(Cl)c2)s1 | 0.4 | -0.2 | 6.9 | -1.5 | -0.7 | /
COc1cccc(/C=N/c2sc(Cc3ccccc3)c(C)c2C(N)=O)c1O | 37.1* | 5.3 | 11.2 | -3.2 | 19.1 | /
CCn1c(CSc2nc3ccccc3s2)nnc1SCC(=O)c1ccc(O)c(O)c1 | 27.7 | -6.1 | 16.0 | 54.6* | 20.2 | 86.5*
N#CC(c1nc2ccccc2nc1N1CCCC1)S(=O)(=O)c1ccccc1 (stereo unspecified) | 10.4 | 6.4 | 9.3 | 39.3* | 6.4 | 5.3
CC(C)C(C)NC(=O)CSc1nc2scc(-c3ccco3)c2c(=O)n1-c1ccccc1 (stereo unspecified) | 4.6 | -8.9 | 4.8 | 19.4 | 0.3 | /
COc1cc(CNc2ccc(N3CCCC3)cc2)cc(Cl)c1OC | 12.2 | 12.1 | 4.5 | 40.5* | 22.5 | 28.1
Nc1c(Br)cc(Br)c2c1[nH]c(=O)c1ccccc12 | 33.6 | 3.4 | 9.7 | 13.5 | 24.9 | /
CCOC(=O)c1sc2nc3c(SCC(=O)O)cc(C(=O)c4cc(F)ccc4O)cn3c(=O)c2c1C | 28.1 | -79.9 | 3.1 | -75.3 | -35.8 | /
Oc1c(CN2CCCCC2)cc(Br)c2cccnc12 | -1.2 | 12.2 | 8.7 | 71.0* | 20.8 | 72.3*
CCC(=O)NC(c1cccs1)c1cc(Cl)c2cccnc2c1O (stereo unspecified) | 0.9 | 16.7 | -5.8 | 53.7* | 8.1 | 65.2*
Cc1cccc(OCc2nnc(SCC(=O)O)n2Cc2ccccc2)c1 | 10.7 | -3.1 | -1.2 | -0.9 | -0.3 | /
C(=Nc1cccc2c(N=Cc3ccco3)cccc12)c1ccco1 | / | / | / | 39.4* | / | 2.7
Cc1c2cc[n+](CCN3CCCCC3)cc2c(C)c2c1[nH]c1ccc(O)cc12 | / | / | / | 41.4* | / | 54.8*
C/C(=N\NC(=O)c1cc(C)nc2ccccc12)c1ccco1 | 2.6 | 0.4 | -1.1 | 1.5 | 2.8 | /
CCOc1cc(CN2CCC(N3CCC(C(=O)NC4CC4)CC3)CC2)ccc1O | -1.1 | 10.2 | -2.5 | 3.8 | -0.6 | /
Cc1ccc(/C=C/C(=O)c2ccccc(=O)c2O)cc1C | 28.6 | 4.1 | 12.8 | 36.9* | 29.1 | 44.2*
O=C(CSc1nc2ccccc2o1)NCC1CCCO1 (stereo unspecified) | -7.7 | 5.1 | -0.3 | 55.1* | -9.8 | 12.8
Cc1cc2cc(CNC(=O)Nc3ccccc3)ccc2[nH]1 | 11.2 | 9.8 | 4.5 | 14.1 | -1.6 | /
CSCC[C@H](N)C(=O)N1CCC(C(=O)N[C@@H](C)C(=O)NCc2ccc(F)cc2)CC1 | -3.3 | -2.1 | -4.3 | -7.8 | -2.2 | /
